How the values were obtained:
[1] = Intrinsic clearance in human pooled liver microsomes at 1 uM incubated up to 120 mins in presence of NADPH by LC-MS analysis; type: ADME, Microsome; settings: read-out: CLH
[2] = Half life in human pooled liver microsomes at 1 uM incubated up to 120 mins in presence of NADPH by LC-MS analysis; type: ADME, Microsome
[3] = target: T1, Apelin receptor (Homo sapiens, UniProt P35414); assay: Agonist activity at human APJ receptor expressed in CHO cells assessed as inhibition of forskolin-induced cAMP accumulation measured after 30 mins by TR-FRET assay
T1 sequence (P35414 whole entry): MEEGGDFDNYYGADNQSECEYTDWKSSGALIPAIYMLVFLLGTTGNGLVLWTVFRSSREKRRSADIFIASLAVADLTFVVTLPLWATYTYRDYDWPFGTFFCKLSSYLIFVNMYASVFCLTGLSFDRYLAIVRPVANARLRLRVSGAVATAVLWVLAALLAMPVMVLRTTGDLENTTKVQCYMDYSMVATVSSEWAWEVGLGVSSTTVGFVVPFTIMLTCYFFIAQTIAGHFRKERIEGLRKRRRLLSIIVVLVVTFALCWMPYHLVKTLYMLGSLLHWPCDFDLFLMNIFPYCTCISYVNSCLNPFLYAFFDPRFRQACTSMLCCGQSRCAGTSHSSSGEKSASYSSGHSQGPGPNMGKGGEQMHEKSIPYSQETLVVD

[4] = target: T1, Apelin receptor; assay: Agonist activity at human AGTRL1 expressed in CHO-K1 cells assessed as induction of beta-arrestin 2 recruitment incubated for 90 mins by PathHunter assay; type: functional, cell-based
[5] = Half life in CD-1 mouse plasma at 15 mg/kg, ip measured up to 24 hrs by LC-MS/MS analysis; type: ADME, organism-based
How it was run: (§1)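 Male CD-1 mice, about 10 weeks old, acclimated 72 h. Single 15 mg/kg IP dose formulated in modified citrate buffer (pH 6). Animals sacrificed at 0.5, 1, 2, 4, 8 and 24 h to collect plasma and brain samples. Cmax, AUC_all, CL and T1/2 determined.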

[6] = Clearance in CD-1 mouse plasma at 15 mg/kg, ip measured up to 24 hrs by LC-MS/MS analysis; type: ADME, organism-based; how it was run: as §1
[7] = target: T2, Type-1 angiotensin II receptor (Homo sapiens, UniProt P30556); assay: Agonist activity at Galphaq16-fused human AGTR1 expressed in CHO cells assessed as stimulation of Ca2+ mobilization incubated for 1 hr by Calcium 5-dye based fluorescence based assay; type: functional, cell-based
T2 sequence (P30556 whole entry): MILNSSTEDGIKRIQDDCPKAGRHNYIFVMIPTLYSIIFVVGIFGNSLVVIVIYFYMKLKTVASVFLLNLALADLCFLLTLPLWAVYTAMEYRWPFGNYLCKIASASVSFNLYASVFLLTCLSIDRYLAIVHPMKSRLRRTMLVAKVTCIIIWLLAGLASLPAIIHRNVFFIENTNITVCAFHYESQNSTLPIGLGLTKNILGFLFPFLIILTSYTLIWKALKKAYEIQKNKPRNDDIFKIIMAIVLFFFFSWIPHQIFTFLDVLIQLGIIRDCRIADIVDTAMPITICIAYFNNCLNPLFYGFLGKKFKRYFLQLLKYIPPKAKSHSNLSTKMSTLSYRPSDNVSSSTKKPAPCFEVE
How it was run: (§2)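 CHO cells stably co-expressing Gαq16 with mouse APJ or human AGTR1; 20,000 hAGTR1 cells per well, plated 24 h at 37 °C. Loaded 1 h at 37 °C with Calcium 5 dye in HBSS buffer with 20 mM HEPES, 1% BSA, 10 μM probenecid, 1% DMSO final. Stimulated with compounds at various concentrations; fluorescence read on FLIPR Tetra. Duplicate, 2−3 runs.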

[8] = Protein binding in human plasma at 10 uM measured after 4 hrs by LC-MS/MS analysis; type: ADME, cell-free; settings: read-out: PPB (converted)
How it was run: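 Human plasma spiked at 10 μM, dialyzed against phosphate/NaCl buffer by rapid equilibrium dialysis for 4 h at 37 °C with shaking at 100 rpm. Samples matrix-matched, protein precipitated with cold acetonitrile/formic acid, and analyzed by LC−MS/MS. Three independent samples.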

[9] = target: T3, Apelin receptor (Mus musculus, UniProt Q9WV08); assay: Agonist activity at Galphaq16-fused mouse APJ receptor expressed in CHO cells assessed as stimulation of Ca2+ mobilization incubated for 1 hr by Calcium 5-dye based fluorescence based assay; type: cell-based; how it was run: as §2
T3 sequence (Q9WV08 whole entry): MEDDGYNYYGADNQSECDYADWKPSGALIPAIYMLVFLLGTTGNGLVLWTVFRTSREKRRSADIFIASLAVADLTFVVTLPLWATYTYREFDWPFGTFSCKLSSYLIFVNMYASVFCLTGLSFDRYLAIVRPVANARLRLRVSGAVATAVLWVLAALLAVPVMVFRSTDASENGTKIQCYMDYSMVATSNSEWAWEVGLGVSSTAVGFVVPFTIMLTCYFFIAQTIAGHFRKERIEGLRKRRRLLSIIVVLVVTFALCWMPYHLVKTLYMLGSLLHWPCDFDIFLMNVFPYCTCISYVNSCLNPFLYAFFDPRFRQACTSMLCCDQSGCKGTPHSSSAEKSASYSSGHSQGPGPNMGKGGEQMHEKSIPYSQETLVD

[10] = Kinetic solubility of the compound in pH 7.4 PBS buffer measured after 2 hrs by LC-MS/MS analysis; type: physicochemical; settings: read-out: Kinetic_solubility
How it was run: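 20 mM DMSO stock diluted into PBS pH 7.4 to a targeted 400 μM. Agitated 2 h at room temperature, filtered through 1 μm glass fiber, and eluate diluted 400-fold in acetonitrile/water (1:1) for analysis.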

[11] = AUC in CD-1 mouse plasma at 15 mg/kg, ip measured up to 24 hrs by LC-MS/MS analysis; type: ADME, organism-based; parameters: route intraperitoneal, dose 15 mg/kg, time <=24; how it was run: as §1
[12] = target: Voltage-gated inwardly rectifying potassium channel KCNH2 (Homo sapiens, UniProt Q12809); assay: Displacement of [3H]astemizole from human ERG at 10 uM measured after 60 mins by scintillation counter method; settings: 1 h
Sequence of Voltage-gated inwardly rectifying potassium channel KCNH2 (Q12809 whole entry): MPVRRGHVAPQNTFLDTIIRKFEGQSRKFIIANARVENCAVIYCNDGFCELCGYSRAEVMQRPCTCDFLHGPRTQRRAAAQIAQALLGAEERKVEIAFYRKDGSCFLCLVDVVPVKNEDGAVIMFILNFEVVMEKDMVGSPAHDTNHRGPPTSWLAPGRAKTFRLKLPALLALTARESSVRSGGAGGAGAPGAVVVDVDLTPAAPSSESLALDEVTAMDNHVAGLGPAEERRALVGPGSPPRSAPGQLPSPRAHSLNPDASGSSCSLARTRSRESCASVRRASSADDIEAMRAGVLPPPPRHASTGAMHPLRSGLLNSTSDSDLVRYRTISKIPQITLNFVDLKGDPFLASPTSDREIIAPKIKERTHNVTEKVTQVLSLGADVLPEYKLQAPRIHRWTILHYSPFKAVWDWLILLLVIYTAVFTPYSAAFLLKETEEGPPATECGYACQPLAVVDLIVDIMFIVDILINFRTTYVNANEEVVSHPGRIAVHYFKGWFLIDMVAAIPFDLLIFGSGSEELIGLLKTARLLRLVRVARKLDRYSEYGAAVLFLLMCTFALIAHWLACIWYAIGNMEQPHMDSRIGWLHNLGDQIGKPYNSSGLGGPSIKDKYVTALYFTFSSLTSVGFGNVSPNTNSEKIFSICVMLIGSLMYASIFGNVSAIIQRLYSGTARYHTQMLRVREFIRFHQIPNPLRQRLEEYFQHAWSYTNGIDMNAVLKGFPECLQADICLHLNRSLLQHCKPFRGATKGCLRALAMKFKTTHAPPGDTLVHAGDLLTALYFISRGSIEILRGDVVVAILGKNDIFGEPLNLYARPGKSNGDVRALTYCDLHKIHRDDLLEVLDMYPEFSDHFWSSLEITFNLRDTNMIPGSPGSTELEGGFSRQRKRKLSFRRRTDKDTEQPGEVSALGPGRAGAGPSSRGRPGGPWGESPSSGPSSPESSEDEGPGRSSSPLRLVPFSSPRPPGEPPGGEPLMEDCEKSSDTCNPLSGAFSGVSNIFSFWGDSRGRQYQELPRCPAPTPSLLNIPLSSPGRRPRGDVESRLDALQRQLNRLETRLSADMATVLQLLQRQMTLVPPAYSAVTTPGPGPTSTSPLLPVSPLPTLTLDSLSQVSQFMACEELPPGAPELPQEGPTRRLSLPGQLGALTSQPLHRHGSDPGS
How it was run: (§3)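 Competition binding using 4 μg hERG-expressing membranes with ~3 nM [3H]astemizole for 60 min in pH 7.4 HEPES buffer with 0.1% BSA. Terminated by filtration onto polyethyleneimine-soaked GF/B filters, washed with ice-cold buffer, and counted with scintillant. At least two runs in duplicate.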

[13] = Half life in CD-1 mouse brain at 15 mg/kg, ip measured up to 24 hrs by LC-MS/MS analysis; type: ADME, organism-based; how it was run: as §1
[14] = AUC in CD-1 mouse brain at 15 mg/kg, ip measured up to 24 hrs by LC-MS/MS analysis; type: ADME, organism-based; parameters: route intraperitoneal, dose 15 mg/kg, time <=24; how it was run: as §1
[15] = Cmax in CD-1 mouse brain at 15 mg/kg, ip measured up to 24 hrs by LC-MS/MS analysis; type: ADME, organism-based; parameters: route intraperitoneal, dose 15 mg/kg, time <=24; how it was run: as §1
[16] = target: hERG (KCNH2) (Homo sapiens, UniProt Q12809); assay: Displacement of [3H]astemizole from human ERG at 10 uM measured after 60 mins by scintillation counter method relative to control; settings: probe [3H]astemizole; how it was run: as §3
Sequence of hERG (KCNH2) (Q12809 whole entry): as above

[17] = Cmax in CD-1 mouse plasma at 15 mg/kg, ip measured up to 24 hrs by LC-MS/MS analysis; type: ADME, organism-based; parameters: route intraperitoneal, dose 15 mg/kg, time <=24; how it was run: as §1

| SMILES | CLint scaled at 1 µM [1] | half-life at 1 µM [2] | EC50 [3] | EC50 [4] | further results |
| --- | --- | --- | --- | --- | --- |
| COc1cccc(OC)c1-c1cc(C(=O)N[C@@H](CCN2CCCCC2)CC(=O)N(C)C2CCC2)nn1C1CCCC1 | 33.3 mL/min/kg | 37 min | 105 nM | 326 nM | – |
| COc1cccc(OC)c1-c1cc(C(=O)N[C@@H](CCN2CCCCC2)CC(=O)Nc2nccs2)nn1C1CCCC1 | 46.7 mL/min/kg | 27 min | 1 nM | – | – |
| COc1cccc(OC)c1-c1cc(C(=O)N[C@@H](CCN2CCCCC2)CC(=O)N(C)c2nccs2)nn1C1CCCC1 | 33.4 mL/min/kg | 37 min | 5 nM | 14 nM | – |
| COc1cccc(OC)c1-c1cc(C(=O)N[C@@H](CCN2CCOCC2)CC(=O)NC2CCC2)nn1C1CCCC1.Cl | 73.1 mL/min/kg | 17 min | 237 nM | 1350 nM | – |
| COc1cccc(OC)c1-c1cc(C(=O)N[C@@H](CCN2CCCCC2)CC(=O)Nc2nnn[nH]2)nn1C1CCCC1 | 25.8 mL/min/kg | 24.2 min | – | – | – |
| COc1cccc(OC)c1-c1cc(C(=O)N[C@@H](CCN2CCCCCC2)CC(=O)NC2CCC2)nn1C1CCCC1.Cl | 32.4 mL/min/kg | 38 min | 8 nM | 159 nM | – |
| COc1cccc(OC)c1-c1cc(C(=O)N[C@@H](CCN2CCCCC2)CC(=O)NC2CCC2)nn1C1CCCC1.Cl | 20 mL/min/kg | 62 min | – | – | half-life [5]: 162 min; CL/F [6]: 83 mL/min/kg; EC50 [7]: > 10000 nM; fraction unbound at 4 h, 10 µM [8]: 0.09; EC50 [9]: 22 nM; solubility kinetic at 2 h [10]: 192 µM; AUC at 24 h [11]: 3000 ng·h/mL; inhibition (INH) [12]: Not Active; half-life [13]: 804 min; AUC at 24 h [14]: 1080 ng·h/mL; Cmax [15]: 103 ng/mL; inhibition at 1 h, 10 µM [16]: < 50%; Cmax [17]: 1580 ng/mL |
| COc1cccc(OC)c1-c1cc(C(=O)N[C@@H](CCN2CCCCC2)CC(=O)NC2CC(F)(F)C2)nn1C1CCCC1 | 32.4 mL/min/kg | 38 min | – | – | – |
| COCCN(C)C(=O)C[C@H](CCN1CCCCC1)NC(=O)c1cc(-c2c(OC)cccc2OC)n(C2CCCC2)n1 | – | – | 2410 nM | > 10000 nM | – |
| CC(C)NCC(O)COc1cccc2ccccc12 (centres undefined) [PROPRANOLOL] | – | – | – | – | fraction unbound at 4 h, 10 µM [8]: 0.39 |
| COc1cccc(OC)c1-c1cc(C(=O)N[C@@H](CCN2CCCCC2)Cc2nnc[nH]2)nn1C1CCCC1 | 37.8 mL/min/kg | 33 min | 134 nM | 523 nM | – |
| COc1cccc(OC)c1-c1cc(C(=O)N[C@@H](CCN2C(C)CCCC2C)CC(=O)NC2CCC2)nn1C1CCCC1.Cl (some centres undefined) | 23.9 mL/min/kg | 52 min | 33 nM | 459 nM | – |
